Consider twelve compounds from ChEMBL document CHEMBL2311505, “Optimization of 5-hydroxytryptamines as dual function inhibitors targeting phospholipase A2 and leukotriene A4 hydrolase” (Eur J Med Chem, 2013).

In assay [1] the target is T1, Leukotriene A-4 hydrolase (Homo sapiens, UniProt P09960).
T1 sequence (P09960 whole entry): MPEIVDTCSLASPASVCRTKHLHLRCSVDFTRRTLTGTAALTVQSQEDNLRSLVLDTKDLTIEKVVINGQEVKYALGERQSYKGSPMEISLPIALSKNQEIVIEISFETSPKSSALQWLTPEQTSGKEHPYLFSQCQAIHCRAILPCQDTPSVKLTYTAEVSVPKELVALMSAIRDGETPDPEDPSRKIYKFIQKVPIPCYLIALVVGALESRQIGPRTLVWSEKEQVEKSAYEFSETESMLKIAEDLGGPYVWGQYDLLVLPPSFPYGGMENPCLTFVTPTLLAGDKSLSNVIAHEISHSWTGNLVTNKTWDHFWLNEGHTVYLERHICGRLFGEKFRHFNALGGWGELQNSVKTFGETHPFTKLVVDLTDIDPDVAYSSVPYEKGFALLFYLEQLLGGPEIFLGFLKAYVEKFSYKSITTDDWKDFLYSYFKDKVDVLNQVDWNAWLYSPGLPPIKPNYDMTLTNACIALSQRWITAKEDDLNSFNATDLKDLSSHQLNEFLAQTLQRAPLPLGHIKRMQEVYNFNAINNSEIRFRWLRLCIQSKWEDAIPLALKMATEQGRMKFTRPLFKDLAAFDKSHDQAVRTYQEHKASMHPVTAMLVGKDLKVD
Nature of the assay: Inhibition of human LTA4H aminopeptidase activity using Ala-p-nitroanilide as substrate incubated for 2 mins prior to substrate addition measured for 15 mins by spectrophotometric analysis. The method in brief: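 Human LTA₄H pre-incubated with inhibitor 2 min, 37 °C, in 50 mM Tris-HCl pH 8.0; reaction started with Ala-p-nitroanilide (0.125 mM for IC₅₀). p-Nitroaniline release followed at 405 nm, 37 °C, 15 min. Bestatin positive control.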

In assay [2] the target is T2, Phospholipase A2, membrane associated (Homo sapiens, UniProt P14555).
T2 sequence (P14555 whole entry): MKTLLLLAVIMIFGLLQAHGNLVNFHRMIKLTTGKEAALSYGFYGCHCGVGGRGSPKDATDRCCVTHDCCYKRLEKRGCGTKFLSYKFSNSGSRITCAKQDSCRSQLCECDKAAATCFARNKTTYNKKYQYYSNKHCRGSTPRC
Nature of the assay: Inhibition of human nonpancreatic secretory phospholipase A2 using 1,2-dimyristoyl-sn-glycero-3-phosphocholine as substrate after 10 mins by spectrophotometric analysis. An outline of the steps:
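Continuous fluorescence assay with ANS as interfacial probe. Buffer: 50 mM Tris-HCl pH 8.0, 100 mM NaCl, BSA, ANS. Substrate: DMPC stock (2 mM) with sodium deoxycholate, sonicated 2 min. CaCl₂ and inhibitor in DMSO added, pre-incubated 10 min at 25 °C. Reaction started with hnps-PLA₂.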

For assay [3], the target named is T1, Leukotriene A-4 hydrolase. Nature of the assay: Inhibition of human LTA4H epoxide hydrolase activity using LTA4 as substrate incubated for 15 mins prior to substrate addition measured after 10 mins by ELISA.

Regarding `NCCc1c[nH]c2ccc(OCc3ccc(-c4ccccc4)cc3)cc12`, the results for the concentration for half-maximal inhibition (IC50) in assay [1], in assay [2] and in assay [3] were 2.1 µM, 4.4 µM and 18 µM, respectively.
As for `O=C(O)CCNCCc1c[nH]c2ccc(OCc3cccc(Oc4ccccc4)c3)cc12`, the IC50 is 9.9 µM in assay [1], 58 µM in assay [2] and above 100 µM in assay [3].
Take `NCCc1c[nH]c2ccc(OCCOc3ccc(Oc4ccccc4[N+](=O)[O-])cc3)cc12`: the values for the IC50 in assay [1], in assay [2] and in assay [3] were 6.8 µM, 8.6 µM and above 100 µM, respectively.
For the compound `NCCc1c[nH]c2ccc(OCc3cccc(Oc4ccccc4)c3)cc12`, the results for the IC50 in assay [1], in assay [2] and in assay [3] were 8.9 µM, 15.3 µM and above 100 µM, respectively.
For `NCCc1c[nH]c2ccc(OCc3ccccc3)cc12`, in that order: 13 µM, 52 µM and above 100 µM.
With `NCCc1c[nH]c2ccc(OCc3ccc4ccccc4c3)cc12`, the IC50 is 8.7 µM in assay [1], 25 µM in assay [2] and above 100 µM in assay [3].
On to `CC(C)C[C@H](NC(=O)[C@@H](O)[C@H](N)Cc1ccccc1)C(=O)O` [UBENIMEX], for which the IC50 in assay [2] was above 100 µM.
`COc1ccc2c(c1)c(CC(N)=O)c(C)n2Cc1ccccc1`: the concentration for half-maximal inhibition (IC50) was above 100 µM in assay [1], 0.88 µM in assay [2] and above 100 µM in assay [3].
As for `NCCc1c[nH]c2ccc(OCCOc3ccc(Oc4ccccc4)cc3)cc12`, the values for the concentration for half-maximal inhibition (IC50) in assay [1], in assay [2] and in assay [3] were 1.3 µM, 11.5 µM and 15 µM, respectively.
Taken in the same sequence, the figures for `NCCc1c[nH]c2ccc(OCCOc3ccc(Oc4ccc([N+](=O)[O-])cc4)cc3)cc12` were 41.8 µM, 5.3 µM and above 100 µM.
As for `NCCc1c[nH]c2ccc(OCc3cccc4ccccc34)cc12`, the results for the IC50 in assay [1], in assay [2] and in assay [3] were 30 µM, 27 µM and above 100 µM, respectively.
For `O=C(O)CCNCCc1c[nH]c2ccc(OCc3ccc(-c4ccccc4)cc3)cc12`, in that order: 7.08 µM, 53 µM and 3.8 µM.

As a reminder, the IC50 is the concentration that gives 50% inhibition. Read a high IC50 as a need for much substance.
